From PubChem BioAssay
The sample as a whole holds a higher share of hits than the screen did.
S1P4 antagonist – S1P4 receptor antagonists, primary screen, cell-based. S1P4-expressing cells, antagonist mode, reporter read-out. hit rate 0.26% among 220,000. AID 1510, 2009. Sphingosine 1-phosphate receptor 4 (Homo sapiens), O95977. inhibition, % at 4.98 µM; in the data active = inhibition above about 29%;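 note: 0% = wells stimulated with agonist and 100% = vehicle wells without agonist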
Lmaj promast – Leishmania major promastigote growth inhibition, primary screen; hit rate 9% among 200,000; Leishmania major promastigotes, resazurin fluorescence viability; AID 1063, 2008; inhibition, % at 10 µM; in the data active = inhibition above about 50%;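 note: promastigotes grown with compound for 44 hours at 28 °C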
S1P4 ag – S1P4 receptor agonists, primary screen, cell-based | activation, % at 4.98 µM | AID 1509, 2009 | hit rate 0.35% among 220,000 | S1P4-expressing cell line, agonist reporter assay; in the data active = activation above about 11%;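 note: 0% = DMSO vehicle and 100% = reference agonist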
MDM2 E3 inh – MDM2-luciferase reporter signal enhancers, primary screen, MDM2 E3 ligase inhibitor project, cell-based, luminescence, 1536-well | E3 ubiquitin-protein ligase Mdm2 (Homo sapiens), Q00987 | cell-based MDM2 ubiquitination luciferase reporter, 2 h; 0 = plate control, 100 = twice control, blank-subtracted | signal enhancement, % at 5 µM | hit rate 0.11% among 210,000;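 active = signal enhancement of 30% or more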;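 note: luminescence tracks abundance of the self-degrading MDM2-luciferase fusion protein; higher signal means inhibition of MDM2 E3 ligase activity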
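Material: stable MDM2–luciferase fusion reporter cells / Quantity: 2000 cells/well / Dosing: single 5 µM compound dose, 0.2% final DMSO / Buffer or medium: DMEM / Schedule: 4 h cell settling then 2 h compound exposure, 37 °C / Detection: luminescence with SteadyLite reagent, 15 min at room temperature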
S1P3 antagonist – S1P3 receptor antagonists, primary screen, cell-based. inhibition, % at 4.98 µM. Sphingosine 1-phosphate receptor 3 (Homo sapiens), Q99500. hit rate 0.27% among 170,000. CHO S1P3 NFAT-BLA reporter, FRET fluorescence, antagonist mode;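 active = inhibition above the plate cutoff, the mean inhibition of test wells on that plate plus 3 SD, cut at about 28% in these data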;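 note: cells challenged with S1P at its EC80 of 0.8 µM; blue over green emission ratio from cleaved BLA substrate after 4 h stimulation; 0% = S1P-stimulated wells and 100% = unstimulated DMSO-only wells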
Target sequence (Q99500 whole entry, looked up): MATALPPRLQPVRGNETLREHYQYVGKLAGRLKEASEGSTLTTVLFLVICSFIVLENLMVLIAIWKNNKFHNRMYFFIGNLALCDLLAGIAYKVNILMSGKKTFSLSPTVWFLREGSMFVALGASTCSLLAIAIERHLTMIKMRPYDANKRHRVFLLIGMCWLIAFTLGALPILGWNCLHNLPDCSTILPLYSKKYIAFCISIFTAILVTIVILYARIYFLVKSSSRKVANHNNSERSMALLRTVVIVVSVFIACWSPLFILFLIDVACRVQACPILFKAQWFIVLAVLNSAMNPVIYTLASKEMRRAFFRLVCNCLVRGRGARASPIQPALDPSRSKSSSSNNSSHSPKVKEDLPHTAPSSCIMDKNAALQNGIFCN
Numbers without * were called inactive; nt = no result shown.

SMILES | S1P4 antagonist | Lmaj promast | S1P4 ag | MDM2 E3 inh | S1P3 antagonist
COc1ccc(/C=N/NC(=O)C2c3ccccc3Oc3ccccc32)c(OC)c1 | -19.0 | -2.3 | -1.5 | -3.1 | nt
O=c1[nH]c2cc3c(cc2cc1CN(Cc1nnnn1CC1CCCO1)C1CCCC1)OCO3 (stereo unspecified) | 2.3 | -6.6 | -2.2 | 30.2* | -31.7
CCNC(=O)/C(C#N)=C/c1c(N(Cc2ccccc2)Cc2ccccc2)nc2ccccn2c1=O | 3.1 | 56.3* | 0.8 | -11.2 | -0.4
COc1cccc(OCC(O)CN2CCC(C)CC2)c1 (stereo unspecified) | 8.3 | 71.4* | -0.3 | -19.9 | -2.8
COc1cc(CNC2CCCCCC2)cc(OC)c1O | 4.5 | -1.6 | -2.1 | -14.4 | -41.0
O=C(NNc1cc(N2CCOCC2)nc(N2CCOCC2)n1)c1ccc(Cl)c(Cl)c1 | -14.3 | 17.9 | 1.0 | -13.1 | -17.9
Cc1cc(NC(=O)CSCC(=O)N(c2cccc(Cl)c2)C(C(=O)NC2CCCCC2)c2ccc(O)c(O)c2)no1 (stereo unspecified) | -10.8 | -3.8 | -1.4 | -4.3 | -7.9
COc1cccc(/C=N/NC(=O)c2nc(-c3ccccc3)cc(-c3ccccc3)n2)c1O | -19.7 | 99.8* | 1.6 | nt | -6.7
C=CCn1c(SCC(=O)Nc2ccc(C(=O)O)cc2)nnc1-c1cccnc1 | -16.6 | nt | 1.1 | nt | -5.2
FC(F)(F)c1ccccc1NC(=S)NN1CCOCC1 | -15.1 | -2.9 | 3.4 | -24.1 | nt
Cc1ccc(Cn2ncc3c(N4CCN(C)CC4)ncnc32)cc1 | -5.5 | -4.6 | 2.0 | 1.7 | -13.5
COc1cccc2sc(Nc3nnc(-c4ccc(F)cc4)o3)nc12 | -0.5 | 95.7* | 1.6 | 1.6 | nt
Cc1cc(C)n(-c2cc(N3CCN(S(=O)(=O)c4ccc5ccccc5c4)CC3)ccc2[N+](=O)[O-])n1 | -9.6 | 59.3* | -0.2 | -11.2 | nt
COc1c(S(=O)(=O)n2nc(C)cc2C)ccc(Cl)c1Cl | -3.7 | 8.8 | 0.8 | -11.9 | -14.8
CCCCn1c(SCC(=O)Nc2cc(C(F)(F)F)ccc2Cl)nnc1C(CC)N(C)C (stereo unspecified) | -17.2 | 82.3* | 1.3 | -13.2 | 0.5
COc1ccc(CCN2CCC(Nc3nc4ccccc4n3Cc3ccc(F)cc3)CC2)cc1 | -12.2 | 100.4* | 1.2 | nt | 8.1
Cc1[nH]n2c(=O)c3c(nc2c1-c1ccc(Cl)cc1)CCC3 | -15.5 | 99.5* | 0.7 | 7.2 | nt
O=C(NC1CCCCC1)C(Cc1ccccc1)NS(=O)(=O)c1cccs1 (stereo unspecified) | -5.6 | 0.9 | 1.8 | -7.5 | nt
CCCc1nnc(NC(=O)CCC(=O)N2CCN(C3c4ccccc4-c4ccccc43)CC2)s1 | 1.7 | -5.9 | 1.9 | 2.0 | -1.5
CCCn1c(NCc2cc(C)ccc2O)nc2ccccc21 | -0.8 | 77.0* | 1.5 | -2.8 | nt
C=CCn1c(SCc2csc(-c3ccc(Cl)cc3)n2)nnc1-c1ccccc1OC | 5.2 | 70.1* | 0.4 | -16.1 | -7.8
C#CCOC(=O)C[N+](C)(C)CC#Cc1ccccc1 | -7.7 | 1.0 | 0.0 | -3.3 | -4.8
CC(=O)c1sc(NC(=O)COc2ccc(C)c(C)c2)nc1C | -9.6 | -5.3 | 0.3 | 2.5 | -8.7
Nc1c2c(nc3ccn(-c4ccccc4)c(=O)c13)CCCCC2 | 1.5 | 41.9 | 0.2 | -8.9 | 4.1
CC(C)(CN1CCCCC1)NS(=O)(=O)c1ccc(Cl)cc1 | -2.5 | 90.1* | 0.1 | -14.4 | 5.2
SMILES | S1P4 antagonist | Lmaj promast | S1P4 ag | MDM2 E3 inh | S1P3 antagonist
CC(C)=NNc1nc2c(c(=O)n(C)c(=O)n2C)n1CCc1ccccc1 | -6.3 | 9.2 | -0.6 | -21.8 | -23.7
Cc1nn(-c2ccccc2)c2sc(C(=O)OCC(=O)N3CCCCC3)cc12 | nt | nt | nt | nt | -34.8
Cc1cccn2c(=O)c(C=O)c(N3CCSCC3)nc12 | -9.0 | nt | 0.1 | 0.9 | -10.6
Cc1cccc(CN2CCN(CC(=O)NCCCN3CCN(c4ccc(F)cc4)CC3)C2=O)c1 | -12.2 | 94.8* | 0.7 | -13.2 | nt
Cc1cc(C(=O)CSc2nnc(-c3cccnc3)n2-c2ccccc2F)c(C)n1C | -54.1 | 35.5 | 27.1* | -25.5 | -8.7
COCCNC(=O)CSc1nnc(-c2ccc(C)cc2)c(-c2ccc(C)cc2)n1 | -5.2 | 89.7* | -1.3 | -20.9 | 2.4
S=C(NCc1ccco1)Nc1ccc(Oc2ccccc2)cc1 | 7.1 | 17.2 | -2.4 | -16.0 | -1.6
COc1cccc(/C=N\NC(=O)c2ccc(Cn3cc(Br)c([N+](=O)[O-])n3)o2)c1O | -19.8 | 100.2* | 0.3 | -15.0 | 3.5
CC(C)(C)c1ccccc1OCCOCCNCc1ccccc1 | -2.9 | 96.5* | -0.5 | -7.8 | -4.1
CC(=O)Nc1ccc(S(=O)(=O)NCCCN2CCN(Cc3ccccc3)CC2)cc1Cl | 7.5 | nt | -0.7 | -12.3 | 9.6
COc1ccccc1/C=C1\SC(=S)N(CCC(=O)NC2=NCCS2)C1=O | -2.4 | 51.6* | -1.1 | -9.7 | -12.2
Cc1ccc(NS(=O)(=O)c2ccc(NC(=O)C(C)Sc3ccc(Cl)cc3)cc2)c(C)c1 (stereo unspecified) | -15.9 | 91.7* | 0.4 | 1.0 | -10.1
Cc1ccc([N+](=O)[O-])cc1NC(=O)CN(C(=O)c1ccc(Cl)cc1)C1CCCCC1 | 1.6 | 32.6 | -0.5 | -11.8 | nt
COC(=O)C1=C(C)N(C)C(=S)NC1c1c(OC)ccc2ccccc12 (stereo unspecified) | 3.0 | 9.5 | 0.7 | 3.0 | -6.7
O=C(/C=C/c1ccc(N2CCCCC2)c([N+](=O)[O-])c1)c1ccc(S(=O)(=O)N2CCCC2)cc1 | -4.3 | 100.4* | 0.9 | -2.9 | -5.5
Cc1ccc(S(=O)(=O)N2CCC(C(=O)NNC(=O)C3CC3)CC2)cc1Cl | -9.8 | -5.4 | -2.0 | -14.7 | -7.2
CC(C)(C)NC(=O)CSc1nc2ccc(Nc3nc(N4CCOCC4)nc(N4CCOCC4)n3)cc2s1 | -5.8 | 76.9* | 0.7 | -4.9 | -5.0
Cc1ccc(NC(=O)NCc2ccc3c(c2)OCO3)cc1 | -3.7 | -4.7 | 0.0 | 26.7 | nt
COc1ccc(Br)cc1CN(C)CC(=O)Nc1cccc(S(N)(=O)=O)c1 | -4.8 | 7.4 | -0.7 | -15.0 | -25.2
CCn1cc(C(=O)NCCCN2CCN(C)CC2)c(=O)c2cc(S(=O)(=O)N3CCc4ccccc4C3)ccc21 | -17.6 | 5.3 | 1.0 | -13.7 | -9.0
COc1cc(-c2nc(-c3ccccc3)c(-c3cccs3)[nH]2)cc(OC)c1OC | -2.6 | 89.9* | -3.1 | -11.9 | nt
CCC(=O)Nc1cccc(-c2nc3ccccc3c(=O)o2)c1 | -19.9 | -0.6 | 0.6 | -10.3 | -21.8
